Data as given in ChEMBL document CHEMBL4007484, “Pharmacokinetic optimitzation of CCG-203971: Novel inhibitors of the Rho/MRTF/SRF transcriptional pathway as potential antifibrotic therapeutics for systemic scleroderma” (Bioorg Med Chem Lett, 2017).

What was measured:
[1] = Inhibition of Rho/MRTF/SRF pathway (unknown origin) expressed in HEK293T cells assessed as reduction in Galpha12-stimulated MRTF-selective SRE.L promoter-driven luciferase activity after overnight incubation by luminescence assay; assay type: cell-based, Homo sapiens
Procedure, shortened: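 Signal was stimulated with Gα12 and luciferase activity was read. IC50 in μM is the mean of n ≥ 3.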

Liver [2] = experiment: Half life in CD-1 mouse liver microsomes at 1 uM in presence of NADPH by LC-MS/MS analysis; assay type: ADME, microsome
Procedure, shortened: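 Half-life measured by incubation in mouse liver microsomes.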

Homo sapiens = species: Homo sapiens; experiment: Inhibition of Rho/MRTF/SRF pathway in human primary dermal fibroblasts assessed as inhibition of TGF-beta-stimulated ACTA2 gene expression by measuring ACTA2 mRNA level at 10 uM after 24 hrs by qRT-PCR method relative to control; design: scale not given: the % may be the effect or the level left
Procedure, shortened: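 Primary human dermal fibroblasts stimulated with TGF-β and treated with compound at 10 μM for 24 h. ACTA2 mRNA was measured by qPCR and expressed as percent of control, mean of n=3.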

[3] = Thermodynamic aqueous solubility of the compound in water by nitrogen detection method; assay type: physicochemical; conditions: buffer
Procedure, shortened: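 Thermodynamic solubility in water, reported in μg/mL.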

Liver [4] = experiment: Drug level in CD-1 mouse liver microsomes treated with CCG-222740 at 20 uM after 3 mins in presence of NADPH by LC-MS/MS analysis; assay type: ADME, microsome; conditions: 0.05 h
[5] = AUC (0 to 7 hrs) in CD-1 mouse at 10 mg/kg, ip administered as single dose by LC-MS/MS analysis; assay type: ADME, organism-based; design: dose 10 mg/kg, time < 7 hr, route intraperitoneal; conditions: in vivo
Procedure, shortened: (§1)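 Mice dosed once, by intraperitoneal injection at 10 mg/kg or by oral gavage at 20 mg/kg. AUC is estimated from the plasma concentration curve over 0–7 h and is expressed as hr.ng/mL.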

[6] = AUC (0 to 7 hrs) in CD-1 mouse at 20 mg/kg, po administered via gavage as single dose by LC-MS/MS analysis; assay type: ADME, organism-based; design: time < 7 hr, dose 20 mg/kg, route oral; conditions: in vivo; procedure, shortened: as §1
[7] = Plasma concentration in CD-1 mouse at 10 mg/kg, ip or 20 mg/kg, po administered via gavage as single dose measured at 0.5 hrs post dose by LC-MS/MS analysis; assay type: ADME, organism-based
Procedure, shortened: (§2)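 Plasma concentration in μM after a single dose in mice (IP 10 mg/kg or PO gavage 20 mg/kg), sampled at 0.5 h and at 7 h post-dose.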

[8] = Plasma concentration in CD-1 mouse at 10 mg/kg, ip or 20 mg/kg, po administered via gavage as single dose measured at 7 hrs post dose by LC-MS/MS analysis; assay type: ADME, organism-based; procedure, shortened: as §2
Liver [9] = experiment: Drug metabolism in CD-1 mouse liver microsomes assessed as 5,5-difluoro-1-(3-(furan-2-yl)benzoyl)piperidine-3-carboxylic acid formation at 20 uM after 3 mins in presence of NADPH by LC-MS/MS analysis; assay type: ADME, microsome; conditions: 0.05 h
Liver [10] = experiment: Drug metabolism in CD-1 mouse liver microsomes assessed as oxidative metabolism at 20 uM after 3 mins in presence of NADPH by LC-MS/MS analysis; assay type: ADME, microsome; conditions: 0.05 h
Mus musculus [11] = experiment: Antifibrotic activity in C57BL/6 mouse bleomycin-induced dermal fibrosis model assessed as inhibition of dermal thickness at 50 mg/kg, po qd for 2 weeks by Masson's trichrome staining based microscopic method relative to control; assay type: functional; conditions: C57BL/6, po, 336 h
Procedure, shortened: (§3)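 Three groups of mice (n=8) dosed daily for 14 days. The groups were: intracutaneous PBS; intracutaneous bleomycin plus vehicle by oral gavage; intracutaneous bleomycin plus test compound at 50 mg/kg by oral gavage. Read-outs were dermal thickness and skin hydroxyproline content. Each is given as the reduction of the bleomycin-induced increase.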

Mus musculus [12] = experiment: Antifibrotic activity in C57BL/6 mouse bleomycin-induced dermal fibrosis model assessed as inhibition ofhydroxyproline content at 50 mg/kg, po qd for 2 weeks relative to control; assay type: functional; conditions: C57BL/6, po, 336 h; procedure, shortened: as §3

CC(=O)N1CCN(C(=O)c2cccc(-c3ccco3)c2)CC1C(=O)Nc1ccc(Cl)cc1 (configuration not stated) showed an IC50 [1] of 21000 nM.
O=C1CC(C(=O)Nc2ccc(Cl)cc2)CN(C(=O)c2cccc(-c3ccco3)c2)C1 (configuration not stated) showed an IC50 [1] of 3900 nM.
With O=C(Nc1ccc(Cl)cc1)C1CN(C(=O)c2cccc(-c3ccco3)c2)CCO1 (configuration not stated) the IC50 [1] was 3100 nM.
Work on O=C(Nc1ccc(Cl)cc1)C1CCCN(C(=O)c2cccc(-c3cn[nH]c3)c2)C1 (configuration not stated) yielded an IC50 [1] of 3000 nM, a t1/2 (Liver [2]) of 5.6 min and an Activity (Homo sapiens) of 73%.
O=C(Nc1ccc(Cl)cc1)C1CN(C(=O)c2cccc(-n3cccn3)c2)CC(F)(F)C1 (configuration not stated) showed an IC50 [1] of 680 nM, a t1/2 (Liver [2]) of 4.8 min and a Therm_solubility [3] of 23 µg/mL. For the same compound, the Activity (Homo sapiens) was 140%.
O=C(Nc1ccc(Cl)cc1)C1CCCN(C(=O)c2cccc(-c3cc[nH]n3)c2)C1 (configuration not stated) gave an IC50 [1] of 920 nM and a t1/2 (Liver [2]) of 3.4 min.
COC(=O)N1CCN(C(=O)c2cccc(-c3ccco3)c2)CC1C(=O)Nc1ccc(Cl)cc1 (configuration not stated) showed an IC50 [1] of 2700 nM.
With O=C(Nc1ccc(Cl)cc1)C1CN(C(=O)c2cccc(-c3ccccn3)c2)CC(F)(F)C1 (configuration not stated) the IC50 [1] was 1000 nM, the t1/2 (Liver [2]) was 9.5 min and the Therm_solubility [3] was 3.9 µg/mL. It also gave an Activity (Homo sapiens) of 37%.
In the case of O=C(O)C1CN(C(=O)c2cccc(-c3ccco3)c2)CC(F)(F)C1 (configuration not stated), the Drug metabolism (Liver [4]) is reported as “Metabolite_Detected”.
With O=C(c1cccc(-c2ccco2)c1)N1CCCC(COc2ccc(Cl)cc2)C1 (configuration not stated) the IC50 [1] was 810 nM and the t1/2 (Liver [2]) was 1.8 min.
O=C(Nc1ccc(Cl)cc1)C1CN(C(=O)c2cc(F)cc(-c3ccncc3)c2)CC(F)(F)C1 (configuration not stated) gave an IC50 [1] of 530 nM, a t1/2 (Liver [2]) of 6.9 min and a Therm_solubility [3] of 9.8 µg/mL. It also gave an Activity (Homo sapiens) of 14%, an AUC(0-t) at 7 h [5] of 26700 ng·h/mL and an AUC(0-t) at 7 h [6] of 36400 ng·h/mL. The concentration at 0.5 h [7] was 13.2 µM and the concentration at 7 h [8] was 1.3 µM.
O=C(Nc1ccc(Cl)cc1)C1CCCN(C(=O)c2cccc(-n3cccn3)c2)C1 (configuration not stated) showed an IC50 [1] of 2900 nM and a t1/2 (Liver [2]) of 1.7 min.
Compound O=C(Nc1ccc(Cl)cc1)C1CCCN(C(=O)c2cc(-c3ccco3)on2)C1 (configuration not stated) has an IC50 [1] of 6800 nM.
Work on O=C(Nc1ccc(Cl)cc1)C1CN(C(=O)c2cccc(-c3cncnc3)c2)CC(F)(F)C1 (configuration not stated) yielded an IC50 [1] of 3200 nM.
Work on C=C1CC(C(=O)Nc2ccc(Cl)cc2)CN(C(=O)c2cccc(-c3ccco3)c2)C1 (configuration not stated) yielded an IC50 [1] of 98 nM, a t1/2 (Liver [2]) of 1.4 min and an Activity (Homo sapiens) of 9.5%.
For Cn1cncc1-c1cccc(C(=O)N2CC(C(=O)Nc3ccc(Cl)cc3)CC(F)(F)C2)c1 (configuration not stated), the IC50 [1] was 370 nM, the t1/2 (Liver [2]) was 16 min and the Therm_solubility [3] was 14.9 µg/mL. It also gave an Activity (Homo sapiens) of 110%.
In the case of O=C(Nc1ccc(Cl)cc1)C1CCCN(C(=O)c2cc(-c3ccco3)ccn2)C1 (configuration not stated), the IC50 [1] is reported as 1900 nM and the t1/2 (Liver [2]) is reported as under 3 min.
With CN(C(=O)C1CCCN(C(=O)c2cccc(-c3ccco3)c2)C1)c1ccc(Cl)cc1 (configuration not stated) the IC50 [1] was 8600 nM.
Work on O=C(Nc1ccc(Cl)cc1)C1CCCN(C(=O)c2cnc(-c3ccco3)s2)C1 (configuration not stated) yielded an IC50 [1] of 5800 nM.
CN(C)C1CC(C(=O)Nc2ccc(Cl)cc2)CN(C(=O)c2cccc(-c3ccco3)c2)C1 (configuration not stated) showed an IC50 [1] of 5800 nM and a t1/2 (Liver [2]) of 3.3 min.
In the case of O=C(Nc1ccc(Cl)cc1)C1CCCN(C(=O)c2csc(-c3ccco3)n2)C1 (configuration not stated), the IC50 [1] is reported as 6200 nM.
O=C(Nc1ccc(Cl)cc1)C1CCCN(C(=O)c2cc(-c3ccco3)[nH]n2)C1 (configuration not stated) showed an IC50 [1] of 5300 nM.
O=C(Nc1ccc(Cl)cc1)C1CN(C(=O)c2cc(-c3ccco3)ccn2)CC(F)(F)C1 (configuration not stated) showed an IC50 [1] of 7100 nM and a t1/2 (Liver [2]) of 2.5 min.
O=C(Nc1ccc(Cl)cc1)C1CN(C(=O)c2cncc(-c3ccco3)c2)CC(F)(F)C1 (configuration not stated) showed an IC50 [1] of 3500 nM and a t1/2 (Liver [2]) of 3 min.
For O=C(Nc1ccc(Cl)cc1)C1CN(C(=O)c2cncc(-c3ccncc3)c2)CC(F)(F)C1 (configuration not stated), the IC50 [1] was 1200 nM, the t1/2 (Liver [2]) was 7.7 min and the Therm_solubility [3] was 62 µg/mL. It also gave an Activity (Homo sapiens) of 190%.
For O=C(Nc1ccc(Cl)cc1)C1CCCN(C(=O)c2cccc(-n3ccnc3)c2)C1 (configuration not stated), the IC50 [1] was 5200 nM.
For O=C(Nc1ccc(Cl)cc1)C1CN(C(=O)c2cccc(-c3cccnc3)c2)CC(F)(F)C1 (configuration not stated), the IC50 [1] was 900 nM and the t1/2 (Liver [2]) was under 3 min.
O=C(Nc1ccc(Cl)cc1)C1CN(C(=O)c2cccc(-c3ncccn3)c2)CC(F)(F)C1 (configuration not stated) showed an IC50 [1] of 3000 nM, a t1/2 (Liver [2]) of 11.9 min and a Therm_solubility [3] of 75.4 µg/mL. The Activity (Homo sapiens) was 65%.
For O=C(Nc1ccc(Cl)cc1)C1CN(C(=O)c2cccc(-c3ccco3)c2)CC(F)(F)C1 (configuration not stated), the IC50 [1] was 600 nM, the t1/2 (Liver [2]) was 4.9 min and the Therm_solubility [3] was 2.3 µg/mL. For the same compound, the Activity (Homo sapiens) was 9.3%, the AUC(0-t) at 7 h [5] was 9200 ng·h/mL and the Drug metabolism (Liver [9]) was “Metabolite_Detected”.
Compound O=C(Nc1ccc(Cl)cc1)C1CN(C(=O)c2cccc(-c3cn[nH]c3)c2)CC(F)(F)C1 (configuration not stated) has an IC50 [1] of 4500 nM and a t1/2 (Liver [2]) of 13 min.
O=C(NC1CCCN(C(=O)c2cccc(-c3ccco3)c2)C1)c1ccc(Cl)cc1 (configuration not stated) showed an IC50 [1] of 4900 nM.
O=C(c1cccc(-c2ccco2)c1)N1CCCC(F)(C(=O)Nc2ccc(Cl)cc2)C1 (configuration not stated) showed an IC50 [1] of 800 nM and a t1/2 (Liver [2]) of 2.8 min.
O=C(Nc1ccc(Cl)cc1)C1CCCN(C(=O)c2cncc(-c3ccco3)c2)C1 (configuration not stated) showed an IC50 [1] of 2900 nM and a t1/2 (Liver [2]) of under 3 min.
O=C(Nc1ccc(Cl)cc1)C1CCCN(C(=O)c2cccc(-c3ccco3)c2)C1 (configuration not stated) gave an IC50 [1] of 640 nM, a t1/2 (Liver [2]) of 1.6 min and a Therm_solubility [3] of 13.4 µg/mL. For the same compound, the Drug metabolism (Liver [10]) was “Metabolite_Detected”, the Activity (Homo sapiens) was 37% and the AUC(0-t) at 7 h [5] was 1200 ng·h/mL.
With O=C(Nc1ccc(Cl)cc1)C1CN(C(=O)c2cccc(-c3ncc[nH]3)c2)CC(F)(F)C1 (configuration not stated) the IC50 [1] was 5500 nM.
O=C(Nc1ccc(Cl)cc1)C1CN(C(=O)c2cccc(-c3ccncc3)c2)CC(F)(F)C1 (configuration not stated) gave an IC50 [1] of 550 nM, a t1/2 (Liver [2]) of 7.8 min and a Therm_solubility [3] of 23.1 µg/mL. For the same compound, the Activity (Homo sapiens) was 31%, the AUC(0-t) at 7 h [5] was 15300 ng·h/mL and the AUC(0-t) at 7 h [6] was 33700 ng·h/mL. It also gave a concentration at 0.5 h [7] of 14.4 µM, a concentration at 7 h [8] of 2.4 µM and an inhibition in vivo at 50 mg/kg (Mus musculus [11]) of 55%. For the same compound, the inhibition in vivo at 50 mg/kg (Mus musculus [12]) was 62%.
Work on CC1(C(=O)Nc2ccc(Cl)cc2)CCCN(C(=O)c2cccc(-c3ccco3)c2)C1 (configuration not stated) yielded an IC50 [1] of 550 nM and a t1/2 (Liver [2]) of 0.84 min.
Compound O=C(Nc1ccc(Cl)cc1)C1CCCN(C(=O)c2cc(-c3ccco3)ncn2)C1 (configuration not stated) has an IC50 [1] of 15300 nM.
In the case of CC(=O)NC1CC(C(=O)Nc2ccc(Cl)cc2)CN(C(=O)c2cccc(-c3ccco3)c2)C1 (configuration not stated), the IC50 [1] is reported as 5000 nM.
COC(=O)NC1CC(C(=O)Nc2ccc(Cl)cc2)CN(C(=O)c2cccc(-c3ccco3)c2)C1 (configuration not stated) gave an IC50 [1] of 5000 nM.
